From PubChem BioAssay
This is a sample that favours compounds with a hit; in the whole collection about 2.4% have one here.
aDG glyco up – increases alpha dystroglycan glycosylation; Pro5-aDG cells, alpha-DG glycosylation AlphaScreen (IIH6); 0% Pro5, 100% B10-LARGE cell signal; activation, % at 10 µM; 360,000 tested, 0.22% active; AID 624168;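 active = activation of at least 8% versus controls, or a plate z-score of at least 8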;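 also: Pro5 are CHO cells carrying HIG-tagged alpha-DG that lacks glycosylation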
NTR1 ag – activates human neurotensin receptor 1. P30989. NTR1-U2OS beta-arrestin-GFP spot imaging, agonist mode. activation, % at 20 µM. 330,000 tested, 0.17% active. AID 493036;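 active = activation at or above 40% of the spot to cytoplasm intensity ratio, with at least 20 cells analyzed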;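 also: 0% = DMSO without peptide and 100% = 100 nM NTR1 peptide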
Target sequence (P30989 whole entry, looked up): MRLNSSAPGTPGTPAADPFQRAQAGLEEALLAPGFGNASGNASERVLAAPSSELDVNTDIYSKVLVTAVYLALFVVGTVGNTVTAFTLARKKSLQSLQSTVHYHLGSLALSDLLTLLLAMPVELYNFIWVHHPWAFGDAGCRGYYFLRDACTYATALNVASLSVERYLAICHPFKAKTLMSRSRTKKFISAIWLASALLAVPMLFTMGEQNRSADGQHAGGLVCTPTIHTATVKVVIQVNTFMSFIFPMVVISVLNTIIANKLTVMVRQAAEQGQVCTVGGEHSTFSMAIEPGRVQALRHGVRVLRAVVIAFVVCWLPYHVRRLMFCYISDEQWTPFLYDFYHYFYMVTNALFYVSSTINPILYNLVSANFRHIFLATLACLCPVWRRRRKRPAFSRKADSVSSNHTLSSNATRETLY
MC4R ag barr – human MC4R agonism via beta-arrestin | U2OS MC4R beta-arrestin complementation, luminescence; percent of melanotan II response, DMSO zero | activation, % at 8.9 µM | 360,000 tested, 0.98% active | AID 540308;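 active = activation above a per-plate cutoff, the mean activation of sample wells on that plate plus 3 SD, cut at about 8% in these data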
TAG inh – inhibitors of triacylglycerol accumulation; inhibition, % at 12.5 µM; H9c2 cells, Nile Red lipid (TAG) fluorescence; cells loaded with 200 µM oleic acid; AID 651582; 230,000 tested, 0.66% active;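 active = pattern-corrected inhibition of lipid staining of at least 50% with the nuclear-stain viability signal not falling by more than 50%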;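 also: 0% = DMSO wells and 100% = triacsin C control wells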
MC4R antagonist – blocks human MC4R cAMP signaling | 360,000 tested, 0.48% active | P32245 | inhibition, % at 6.5 µM | AID 540295 | MC4R-expressing cells, MTII-stimulated cAMP, LANCE TR-FRET;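 active = inhibition above its plate's cutoff, the mean of tested wells on that plate plus 3 SD, cut at about 29% in these data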;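 also: 0% = Melanotan II alone and 100% = Melanotan II plus saturating MCL0020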
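System: U2OS-MC4R stable cell line; Technique: Eu-cAMP/anti-cAMP TR-FRET, emission 671 nm; Repeats: single well per compound; Also added: Melanotan II; Dosing: one concentration, 6.5 µM nominal; Schedule: 30-min compound, 1-h challenge, 1-h detection, room temperature.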
TbMetRS inhib – Trypanosoma brucei MetRS inhibition; purified T. brucei MetRS, ATP depletion, Kinase-Glo luminescence; inhibition, % at 11.9 µM; 360,000 tested, 0.4% active;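 active = inhibition above a per-plate cutoff of the control wells' mean inhibition plus 3 SD, cut at about 5.5% in these data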;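 also: 0% = DMSO wells median and 100% = median of wells with control inhibitor compound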
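Dosing: 11.9 µM compound single dose, 0.9% DMSO; Assay system: purified T. brucei MetRS enzyme; Measured by: Kinase-Glo luciferase luminescence reporting remaining unconsumed ATP; Schedule: 15 min plus 2 h at 25 °C.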
H9c2 TAG conf – confirmation of triacylglycerol accumulation inhibitors | shares compounds with TAG inh | H9c2 lipid accumulation, Nile Red fluorescence; cells loaded with 200 µM oleic acid | inhibition, % at 12.5 µM | 990 tested, 71% active;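 active = mean inhibition across replicates of 40% or more; inactive = mean inhibition below 40%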;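 also: plate controls were DMSO only wells for no effect and Triacsin C treated wells for full effect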
* hit, by the source's call; . = not tested or not shown.

SMILES	aDG glyco up	NTR1 ag	MC4R ag barr	TAG inh	MC4R antagonist	TbMetRS inhib	H9c2 TAG conf
CC(=O)N1CCc2cc(NC(=O)C3(C)CCN3Cc3ccccc3OC(F)F)ccc21 (configuration not stated)	0	.	-1	5	0	0	.
Cc1cc(F)ccc1-c1cc(C(=O)NCc2ccco2)[nH]n1	0	.	-2	1	7	0	.
O=C1NC[C@H](Cc2ccccc2)N(C[C@@H]2CCCN2C[C@H](Cc2ccc(O)cc2)N2C[C@H](Cc3ccccc3)N(CCc3ccccc3)C(=O)C2=O)C1=O	0	.	.	.	.	-1	.
CCOc1ccc(CCNC(=O)c2cc3sc(Cl)cc3n2C)cc1OCC	0	-4	-1	60*	-1	-1	41*
CN1C(=O)S/C(=C\c2ccccc2OCc2ccc(C(=O)O)cc2)C1=O	0	1	-3	-20	14	-1	.
COc1ccc(-c2sc3cc(OC)ccc3c2-c2ccc(OCCN3CCCCC3)cc2)cc1	0	.	.	.	.	0	.
CCOC(=O)C1=CCN(S(=O)(=O)c2ccc(C)cc2)C1c1cccc(C)c1 (configuration not stated)	0	.	.	.	.	0	.
CCC(=O)Nc1ccc(-c2nnc(-c3ccccc3)o2)cc1	0	0	-2	52*	-2	-1	43*
COc1cc(CC(=O)OCC(=O)c2ccc3c(c2)OCCO3)cc(OC)c1OC	1	2	-2	68*	-18	0	49*
O=C(C[C@H]1C[C@H](C(=O)N2CCOCC2)[C@@]2(CCC3CCCC3)c3[nH]c4cc(-c5ccco5)ccc4c3CCN2C1=O)NCCN1CCOCC1	0	3	1	21	-3	-1	.
Cc1ccc(CNC(=O)c2ccc(N3CCC4(CC3)CC(c3ccccc3)=NO4)c(NC(=O)c3ccc(Br)cc3)c2)cc1	0	-6	-1	55*	4	0	56*
COc1cccc(CNC(=O)[C@@H]2CCCN2C(=O)[C@H]2CCCCN2C(=O)c2c(F)cccc2F)c1	1	.	.	.	.	-1	.
O=C1NC(Cc2ccc(O)cc2)c2nc3ccc(F)cc3c(=O)n2-c2cc3ccccc3cc21 (configuration not stated)	0	.	-1	78*	10	0	67*
COC(=O)c1cc(-c2ccc(Cl)cc2)n[nH]1	0	0	-3	.	-1	1	.
COc1ccc(-n2ccnc2SCC(=O)NC2CCCC2)c(OC)c1	0	-1	0	71*	8	-1	17
O=C(Nc1ccccc1)c1nc[nH]c1C(=O)NCCCCCCNC(=O)c1[nH]cnc1C(=O)Nc1ccccc1	0	13	0	65*	10	0	73*
CN1CCN(c2ccc(Cl)cc2NC(=O)c2nn(-c3ccccc3)c(=O)c3ccccc23)CC1	0	.	-1	52*	0	0	27
c1ccc(-c2csc(NNC3=NCCCCC3)n2)cc1	-1	2	0	85*	-4	-1	108*
O=c1c2c3nc4ccccc4nc3n(/N=C/c3ccccn3)c2ncn1-c1ccccc1	0	5	-1	72*	8	-1	71*
COc1cccc(NC(=O)CSc2nc3c(sc4ccccc43)c(=O)n2CCN(C)C)c1	0	8	1	-3	6	-1	.
Nc1c(C(=O)NCCN2CCOCC2)c2nc3ccccc3nc2n1-c1cccc(F)c1	0	0	0	26	3	-1	.
O=C(Nc1ccc(Cl)cc1)c1csc([C@@H]2C[C@H](O)[C@@H](CO)O2)n1	0	.	-1	54*	-6	0	0
COc1ccc(-c2cc(CNc3nc(NC(C)C)nc4cc(-c5ccccc5)sc34)on2)cc1	2	.	-2	96*	2	0	79*
C[C@@]12CCC=C[C@H]1[C@H](c1ccoc1)N(Cc1ccccc1)C2=O	0	-1	-1	79*	6	0	12
CCCCCc1ccc(-c2cn(Cc3ccc(C(=O)c4ccccc4)cc3)nn2)cc1	0	0	0	61*	-11	0	51*
CCC(=O)Nc1sc(C(=O)Nc2ccccc2F)c(C)c1C(=O)OC	0	5	3	.	14	0	.
